Reference: ChEMBL document CHEMBL2311457, “Identification of bacteria-selective threonyl-tRNA synthetase substrate inhibitors by structure-based design” (J Med Chem, 2013)
Converted amounts (≈) assume the structure as drawn.

Assays:
[1] = Binding affinity to Escherichia coli ThrRS by coupled spectrophotometry
Summary of the method: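 Coupled spectrophotometric assay following pyrophosphate released during ATP-dependent adenylation, read out through MESG with inorganic pyrophosphatase and purine nucleoside phosphorylase. Buffer was 60 mM Tris pH 7.6, 10 mM MgCl₂, 20 mM KCl, 0.5 mM DTT, 2% DMSO, with 4 mM ATP, 200 mM L-serine as surrogate substrate and 5 nM enzyme.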

Threonine--tRNA ligase = molecular target: T1, Threonine--tRNA ligase (Yersinia pestis, UniProt Q8ZDW5); assay: Binding affinity to Yersinia pestis ThrRS by coupled spectrophotometry
T1 sequence (Q8ZDW5 whole entry): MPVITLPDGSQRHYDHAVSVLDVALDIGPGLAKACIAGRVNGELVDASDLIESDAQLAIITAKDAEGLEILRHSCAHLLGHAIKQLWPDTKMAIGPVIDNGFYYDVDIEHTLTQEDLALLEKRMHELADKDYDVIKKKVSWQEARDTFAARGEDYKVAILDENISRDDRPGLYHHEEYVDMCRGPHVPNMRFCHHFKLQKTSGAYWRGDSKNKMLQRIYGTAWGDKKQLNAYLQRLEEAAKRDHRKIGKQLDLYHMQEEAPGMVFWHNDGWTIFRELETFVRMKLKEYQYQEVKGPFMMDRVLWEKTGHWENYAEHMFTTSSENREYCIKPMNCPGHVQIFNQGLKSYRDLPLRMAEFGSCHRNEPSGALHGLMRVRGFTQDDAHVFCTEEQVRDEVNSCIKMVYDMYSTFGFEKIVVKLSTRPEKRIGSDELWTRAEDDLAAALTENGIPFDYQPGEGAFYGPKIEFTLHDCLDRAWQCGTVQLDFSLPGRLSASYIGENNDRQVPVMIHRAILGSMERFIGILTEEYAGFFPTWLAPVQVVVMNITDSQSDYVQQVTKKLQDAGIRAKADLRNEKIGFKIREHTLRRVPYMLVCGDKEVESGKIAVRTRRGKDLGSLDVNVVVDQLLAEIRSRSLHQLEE
Summary of the method: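 Coupled spectrophotometric (MESG) readout of pyrophosphate release during adenylation; L-serine 200 mM as surrogate substrate, 4 mM ATP, 5 nM enzyme, Tris pH 7.6, MgCl₂, KCl, DTT, 2% DMSO. Inhibitor 16-point 2-fold series, 50 μM–1.5 nM, normalised to no-inhibitor and no-enzyme controls. IC50 from 4-parameter fit; Ki by bisubstrate Cheng–Prusoff.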

[2] = Binding affinity to Burkholderia thailandensis ThrRS by coupled spectrophotometry
[3] = molecular target: T2, Threonine--tRNA ligase 1, cytoplasmic (Homo sapiens, UniProt P26639); assay: Binding affinity to human cytoplasmic ThrRS by coupled spectrophotometry
T2 sequence (P26639 whole entry): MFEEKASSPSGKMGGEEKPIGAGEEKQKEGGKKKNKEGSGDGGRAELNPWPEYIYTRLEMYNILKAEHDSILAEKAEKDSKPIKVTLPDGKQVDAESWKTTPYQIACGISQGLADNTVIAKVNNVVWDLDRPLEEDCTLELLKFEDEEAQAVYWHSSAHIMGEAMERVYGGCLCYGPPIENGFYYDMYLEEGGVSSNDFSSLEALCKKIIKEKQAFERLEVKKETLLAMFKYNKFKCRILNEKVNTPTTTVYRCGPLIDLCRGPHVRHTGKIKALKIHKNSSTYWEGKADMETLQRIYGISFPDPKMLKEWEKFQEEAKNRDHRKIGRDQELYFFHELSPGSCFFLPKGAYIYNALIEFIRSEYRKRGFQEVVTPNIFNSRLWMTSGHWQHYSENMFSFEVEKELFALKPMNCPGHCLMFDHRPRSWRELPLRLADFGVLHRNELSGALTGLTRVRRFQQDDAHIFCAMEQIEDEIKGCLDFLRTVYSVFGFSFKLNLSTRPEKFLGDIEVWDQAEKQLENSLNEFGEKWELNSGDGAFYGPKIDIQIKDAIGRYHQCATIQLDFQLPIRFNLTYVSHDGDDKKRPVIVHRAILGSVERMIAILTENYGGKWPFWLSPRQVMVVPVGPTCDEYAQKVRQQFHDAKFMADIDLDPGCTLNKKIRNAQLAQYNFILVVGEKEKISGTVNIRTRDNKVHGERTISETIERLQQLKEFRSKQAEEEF

Haemophilus influenzae = assay: Antimicrobial activity against wild type Haemophilus influenzae ATCC 31517 measured after overnight incubation by alamarBlue assay; assay type: functional
Summary of the method: (§1)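 Broth microdilution per CLSI; DMSO stocks at 6.4 mg/mL, serially diluted and added 1:50 to inoculated medium for final 0.063–128 μg/mL. Inoculum about 5 × 10⁵ CFU/mL, checked by plating. Overnight at 37 °C; H. influenzae grown in Haemophilus test medium broth with 5% CO₂. alamarBlue added for 1 h; MIC read as the lowest concentration with no visible color change.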

[4] = test system: Burkholderia thailandensis; assay: Antimicrobial activity against wild type Burkholderia thailandensis E264 measured after overnight incubation by alamarBlue assay; assay type: functional
Escherichia coli [5] = assay: Antimicrobial activity against wild type Escherichia coli ATCC 25922 measured after overnight incubation by alamarBlue assay; assay type: functional; summary of the method: as §1
[6] = test system: Burkholderia thailandensis; assay: Antimicrobial activity against isogenic amrAB-oprA/bpeAB-oprB double knockout Burkholderia thailandensis E264 measured after overnight incubation by alamarBlue assay; assay type: functional
Escherichia coli [7] = assay: Antimicrobial activity against Escherichia coli BAS849 expressing Imp Thr332-Tyr354 deletion mutant measured after overnight incubation by alamarBlue assay; assay type: functional
Escherichia coli [8] = assay: Antimicrobial activity against Escherichia coli BW25113 expressing TolC Leu13-Ala480 deletion mutant measured after overnight incubation by alamarBlue assay; assay type: functional

SMILES | Ki [1] | Ki (Threonine--tRNA ligase) | Ki [2] | Ki [3] | MIC (Haemophilus influenzae) | MIC [4] | MIC (Escherichia coli [5]) | MIC [6] | MIC (Escherichia coli [7]) | MIC (Escherichia coli [8])
CC(C)[C@@H](O)[C@H](N)C(=O)NS(=O)(=O)/C=C/c1cccc(-c2cc(N)ncn2)c1 | 0.0324 µM | 0.0225 µM | 0.588 µM |  |  |  |  |  |  | 
C[C@@H](N)[C@H](N)C(=O)NS(=O)(=O)/C=C/c1cccc(-c2cc(N)ncn2)c1 | > 50 µM | > 50 µM |  |  |  |  |  |  |  | 
C[C@@H](O)[C@H](N)C(=O)NS(=O)(=O)c1cccc(-c2ccc3[nH]ncc3c2)c1 | 0.182 µM | 0.132 µM | 0.164 µM | > 50 µM |  |  |  |  |  | 
C[C@@H](O)[C@H](N)C(=O)NS(=O)(=O)c1ccc2ccc(-c3ncnc4[nH]ccc34)cc2c1 | 0.0024 µM | 0.0018 µM | 0.0006 µM |  | 16 mg/L (≈ 37.6 µM) | > 128 mg/L | > 128 mg/L | 32 mg/L (≈ 75.2 µM) | > 128 mg/L | 16 mg/L (≈ 37.6 µM)
C[C@@H](O)[C@H](N)C(=O)N(C)S(=O)(=O)c1cccc(-c2ccc3c(c2)CNC3=O)c1 | > 50 µM | > 50 µM |  | > 50 µM |  |  |  |  |  | 
C[C@@H](O)[C@H](N)C(=O)NS(=O)(=O)c1ccc2ccc(-c3cc(N)ncn3)cc2c1 | 0.0027 µM | 0.002 µM | 0.0007 µM |  | 4 mg/L (≈ 9.96 µM) | > 128 mg/L | > 128 mg/L | 4 mg/L (≈ 9.96 µM) | > 128 mg/L | 64 mg/L (≈ 159 µM)
C[C@@H](O)[C@H](N)C(=O)NS(=O)(=O)OC[C@@H]1O[C@H](n2cnc3c(N)ncnc32)[C@@H](O)[C@H]1O | 0.0131 µM | 0.0098 µM | 0.0028 µM |  | > 128 mg/L | > 128 mg/L | > 128 mg/L | 64 mg/L (≈ 143 µM) | > 128 mg/L | > 128 mg/L
C[C@@H](O)[C@H](N)C(=O)NS(=O)(=O)c1cccc(-c2ccc3[nH]nc(Cl)c3c2)c1 | 0.052 µM | 0.039 µM | 0.077 µM |  |  |  |  |  |  | 
C[C@@H](O)[C@H](N)C(=O)NS(=O)(=O)N1CCc2ccc(-c3ncnc4[nH]ccc34)cc2C1 | 0.0095 µM | 0.0057 µM | 0.004 µM |  |  |  |  |  |  | 
C[C@@H](O)[C@H](N)C(=O)NS(=O)(=O)c1cccc(-c2ccc3c(N)nc(N)nc3c2)c1 | 0.0107 µM | 0.0082 µM | 0.0029 µM |  | 32 mg/L (≈ 76.8 µM) | > 128 mg/L | > 128 mg/L | 4 mg/L (≈ 9.6 µM) | > 128 mg/L | 64 mg/L (≈ 154 µM)
C[C@@H](O)[C@H](N)C(=O)NNc1cccc(-c2ccc3c(N)nc(Cl)nc3c2)c1 | 0.136 µM | 0.07 µM | 0.034 µM |  |  |  |  |  |  | 
C[C@@H](O)[C@H](N)C(=O)NS(=O)(=O)c1cccc(-c2ccc3c(N)ncnc3c2)c1 | 0.0029 µM | 0.0022 µM | 0.0009 µM |  | 16 mg/L (≈ 39.9 µM) | > 128 mg/L | > 128 mg/L | 8 mg/L (≈ 19.9 µM) | > 128 mg/L | 64 mg/L (≈ 159 µM)
C[C@@H](O)[C@H](O)C(=O)NS(=O)(=O)/C=C/c1cccc(-c2cc(N)ncn2)c1 | > 50 µM | > 50 µM |  | > 50 µM |  |  |  |  |  | 
C[C@@H](O)[C@H](N)C(=O)NS(=O)(=O)c1cccc(-c2ccc3c(N)nccc3c2)c1 | 0.09 µM | 0.115 µM | 0.089 µM |  |  |  |  |  |  | 
Cc1n[nH]c2ccc(-c3cccc(S(=O)(=O)NC(=O)[C@@H](N)[C@@H](C)O)c3)cc12 | 0.127 µM | 0.083 µM | 0.143 µM |  |  |  |  |  |  | 
C[C@@H](O)[C@H](N)C(=O)NS(=O)(=O)c1cccc(-c2ccc3c(N)nc(Cl)nc3c2)c1 | 0.0008 µM | 0.0007 µM | 0.0003 µM |  | 8 mg/L (≈ 18.4 µM) | > 128 mg/L | > 128 mg/L | 32 mg/L (≈ 73.4 µM) | 128 mg/L (≈ 294 µM) | 16 mg/L (≈ 36.7 µM)
C[C@@H](O)[C@H](N)C(=O)NS(=O)(=O)c1cccc(-c2ccc3c(N)nc(Cl)cc3c2)c1 | 0.02 µM | 0.025 µM | 0.023 µM |  |  |  |  |  |  | 
C[C@@H](O)[C@H](N)C(=O)NS(=O)(=O)c1cccc(-c2ccc3c(c2)CNC3=O)c1 | 0.0077 µM | 0.0039 µM | 0.0074 µM |  |  |  |  |  |  | 
C[C@@H](O)[C@H](N)CNS(=O)(=O)c1cccc(-c2ccc3c(N)nc(Cl)nc3c2)c1 | > 50 µM | > 50 µM |  | > 50 µM |  |  |  |  |  | 
Cc1nc(N)c2ccc(-c3cccc(S(=O)(=O)NC(=O)[C@@H](N)[C@@H](C)O)c3)cc2n1 | 0.0172 µM | 0.0093 µM | 0.0122 µM |  |  |  |  |  |  | 
C[C@@H](O)[C@H](N)C(=O)NS(=O)(=O)c1ccc(Oc2ccccc2)cc1 | 36.5 µM | 33.1 µM | 193 µM |  |  |  |  |  |  | 
CC[C@@H](O)[C@H](N)C(=O)NS(=O)(=O)/C=C/c1cccc(-c2cc(N)ncn2)c1 | 0.0043 µM | 0.0027 µM | 0.0141 µM |  |  |  |  |  |  | 
C[C@@H](O)[C@H](N)C(=O)NCc1cccc(-c2ccc3c(N)nc(Cl)nc3c2)c1 | 0.329 µM | 0.436 µM | 0.14 µM |  |  |  |  |  |  | 
C[C@@H](O)[C@H](N)C(=O)NS(=O)(=O)/C=C/c1cccc(-c2cc(N)ncn2)c1 | 0.0027 µM | 0.0018 µM | 0.0011 µM |  | 8 mg/L (≈ 21.2 µM) | > 128 mg/L | > 128 mg/L | 32 mg/L (≈ 84.8 µM) | > 128 mg/L | 64 mg/L (≈ 170 µM)
